The list is not random: actives were taken first. Their share in the collection is about 4.5%.
CHO parental Ca: counter-screen: ATP calcium response change in parental CHO cells; inhibition, % at 5.6 µM; actives 0.63% (n = 330,000); parental CHO-K1, ATP-induced calcium, Fluo-8 fluorescence;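 active means inhibition above that plate's mean sample inhibition plus 3 SD, cut at about 26% in these data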;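 further: 0% = ATP-challenged DMSO wells and 100% = DMSO wells without ATP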
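Material: parental CHO cells / Compound: single nominal dose of 5.6 µM per compound / Signal: Fluo-8 fluorescence / Replicates: singlicate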
OX1R antag-1: OX1R (human) antagonism; O43613; inhibition, % at 6.6 µM; actives 1.8% (n = 330,000); OX1R-expressing cells, FRET antagonist read-out; in the data active means inhibition mostly above about 38%, no sharp cut-off; inactive means mostly below about 40%;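 further: 0% = agonist challenge alone and 100% = reference antagonist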
TAAR1 ag: human TAAR1 agonism; Q96RJ0; CHO RD-HGA16 TAAR1, Fluo-8 calcium fluorescence; vehicle wells 0%, saturating PEA agonist 100%; activation, % at 3 µM; actives 0.99% (n = 360,000); AID 624467;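 active means activation above the mean activation of all test compounds in the run plus 3 SD, cut at about 38% in these data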
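Repeats: no replicates (n 1) | Material: CHO-derived RD-HGA16 cells with stable Gα16 and human TAAR1 | Technique: Kinetic Fluo-8 calcium fluorescence | Schedule: 17-24 h seeding, 75 min 37 °C dye, 30 min RT | Evaluation: % activation from peak over basal fluorescence ratio, DMSO-to-PEA scaled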
GPR7 antag: human neuropeptides B/W receptor 1 antagonism. inhibition, % at 4.4 µM. GPR7-expressing cells, fluorescence antagonist assay. AID 1861. P48145. actives 1.1% (n = 290,000); in the data active means inhibition above about 16%, passing the limit was not always enough;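 further: cells stimulated with the agonist NPW; 0% = agonist with vehicle and 100% = vehicle without agonist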
Target sequence (P48145 whole entry, looked up): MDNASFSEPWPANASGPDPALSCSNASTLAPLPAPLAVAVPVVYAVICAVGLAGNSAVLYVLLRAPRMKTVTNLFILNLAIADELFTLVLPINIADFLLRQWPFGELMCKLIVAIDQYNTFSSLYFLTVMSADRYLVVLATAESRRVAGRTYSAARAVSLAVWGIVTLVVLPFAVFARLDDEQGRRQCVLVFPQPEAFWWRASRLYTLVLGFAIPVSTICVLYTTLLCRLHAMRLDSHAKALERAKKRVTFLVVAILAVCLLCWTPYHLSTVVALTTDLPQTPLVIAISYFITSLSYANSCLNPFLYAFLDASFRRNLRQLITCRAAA
TAAR1 antag: antagonists of human TAAR1 | actives 1.5% (n = 360,000) | CHO RD-HGA16 TAAR1, Fluo-8 calcium fluorescence, antagonist | AID 624466 | inhibition, % at 3 µM;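 active means inhibition above a per-plate cutoff, the mean inhibition of test compounds on that plate plus 3 SD, cut at about 49% in these data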;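 further: 0% = DMSO plus EC80 beta-PEA response and 100% = DMSO alone without agonist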
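Test system: RD-HGA16 CHO cells with stable hTAAR1 and Gα16 / Probe or stimulus: EC80 β-phenethylamine stimulus / Times: seeding 17-24 h prior, 75-min 37 °C, 30-min RT dye loading / Detection: Fluo-8 calcium-sensitive fluorescence / Read-out basis: % inhibition scaled between DMSO and EC80 PEA controls / Repeats: singlicate, one well per test compound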
OX1R antag-2: blocks the human orexin 1 receptor | O43613 | inhibition, % at 5 µM | actives 0.43% (n = 330,000) | CHO/OX1R cells, Fluo-8 calcium fluorescence, orexin A | AID 434989;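 active means inhibition above its plate's threshold, mean inhibition of all tested compounds on the plate plus 3 SD, cut at about 37% in these data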;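 further: 0% = orexin A challenge wells and 100% = SB-334867-A antagonist wells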
nonsel antag count: nonselective antagonism, TAAR1 counter-screen | shares compounds with TAAR1 antag | counterscreen cell line, calcium fluorescence, antagonist mode | inhibition, % at 3 µM | actives 77% (n = 2,400) | AID 651780; in the data active means inhibition above about 22%;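 further: CHO-Ga16 host cells stimulated with ATP at an EC80 level; 0% = agonist EC80 plus vehicle and 100% = vehicle without agonist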
TAAR1 ant conf: confirmation of human TAAR1 antagonists; shares compounds with TAAR1 antag; TAAR1-expressing cells, fluorescence antagonist read-out; inhibition, % at 3 µM; actives 40% (n = 2,400); in the data active means inhibition above about 49%;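 further: CHO-Ga16 host cells challenged with agonist PEA near its EC80; 0% = agonist at EC80 plus vehicle and 100% = vehicle with no agonist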
Ga16 ag counter: nonselective Ga16 agonism, counter-screen; Ga16-expressing cells, calcium fluorescence, agonist counterscreen; actives 18% (n = 2,400); shares compounds with TAAR1 antag; activation, % at 3 µM; AID 651953; in the data active means activation above about 12%;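 further: 0% = vehicle wells and 100% = saturating stimulus response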
TAAR1 ag counter: activates human TAAR1 in antagonist counter-screen; activation, % at 3 µM; actives 2% (n = 2,400); shares compounds with TAAR1 antag; AID 651955; hTAAR1 cell line, fluorescence activation, agonist mode; in the data active means activation above about 37%;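 further: CHO cells stably expressing TAAR1 with calcium dye readout; 0% = DMSO vehicle and 100% = full agonist response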
Numbers without * were called inactive.

How did CCN(CC)S(=O)(=O)c1ccc(C(O)=C(C#N)c2nc3ccccc3n2C)cc1 do in these assays?
TAAR1 ag: 16; TAAR1 antag: 66*; nonsel antag count: 30*; TAAR1 ant conf: 59*; Ga16 ag counter: 13*; TAAR1 ag counter: 15

What do the screens show for `COc1cccc(N=c2oc3cc(O)ccc3cc2C(=O)NCC2CCCO2)c1` (stereo not drawn)?
CHO parental Ca: -6; OX1R antag-1: 10; TAAR1 ag: 13; GPR7 antag: 10; TAAR1 antag: 58*; OX1R antag-2: -3; nonsel antag count: 35*; TAAR1 ant conf: 55*; Ga16 ag counter: 11; TAAR1 ag counter: 18

Results for CC(C)OC(=O)c1nnn(-c2nonc2N)c1CN1CCc2ccccc2C1 ?
TAAR1 ag: 16; GPR7 antag: 2; TAAR1 antag: -13

How did COc1ccc2[nH]c(=O)c(CN(c3ccccc3)S(=O)(=O)c3ccccc3)cc2c1 do in these assays?
CHO parental Ca: -29; OX1R antag-1: 32; TAAR1 ag: 9; GPR7 antag: -12; TAAR1 antag: 52*; OX1R antag-2: -26; nonsel antag count: 26*; TAAR1 ant conf: 52*; Ga16 ag counter: 7; TAAR1 ag counter: 16

What do the screens show for `COc1ccc(N2CCN(C(=O)C3CCCN(S(=O)(=O)c4cccc5cccnc45)C3)CC2)cc1` (stereo not drawn)?
CHO parental Ca: -5; OX1R antag-1: 5; TAAR1 ag: 1; GPR7 antag: -1; TAAR1 antag: 13; OX1R antag-2: -20

Results for Cc1c(NC(=O)c2cccc(NS(C)(=O)=O)c2)c(=O)n(-c2ccccc2)n1C ?
CHO parental Ca: 1; OX1R antag-1: 1; TAAR1 ag: 0; GPR7 antag: -11; TAAR1 antag: 1; OX1R antag-2: -4

What do the screens show for `CNC(=O)N1c2ccccc2CCc2ccccc21`?
CHO parental Ca: 0; OX1R antag-1: 5; TAAR1 ag: 2; GPR7 antag: -4; TAAR1 antag: -11; OX1R antag-2: 1

What do the screens show for `Cc1ccc(C)c(N2CCN(C(=O)c3ccc(CSc4nc5ccncc5[nH]4)cc3)CC2)c1`?
CHO parental Ca: 44*; OX1R antag-1: 16; TAAR1 ag: 7; GPR7 antag: 6; TAAR1 antag: 50*; OX1R antag-2: 53*; nonsel antag count: 36*; TAAR1 ant conf: 36; Ga16 ag counter: 12*; TAAR1 ag counter: 22

Results for [2H]c1c([2H])c([2H])c(-c2nc(N3CCCCCC3)sc2C(=O)c2ccccc2)c([2H])c1[2H] ?
CHO parental Ca: -11; OX1R antag-1: 11; TAAR1 ag: 15; GPR7 antag: 4; TAAR1 antag: 62*; OX1R antag-2: 0; nonsel antag count: 11; TAAR1 ant conf: 16; Ga16 ag counter: 0; TAAR1 ag counter: 1

What do the screens show for `O=C(CCC(=O)N1CCOc2ccccc21)Nc1ccc(F)cc1F`?
CHO parental Ca: -2; OX1R antag-1: 4; TAAR1 ag: 0; GPR7 antag: -8; TAAR1 antag: -12; OX1R antag-2: -23

What do the screens show for `COc1ccc(Cl)cc1NC(=O)COC(=O)/C=C/c1c(C)nn(C2CCS(=O)(=O)C2)c1Cl` (stereo not drawn)?
CHO parental Ca: 44*; OX1R antag-1: 56; TAAR1 ag: 16; GPR7 antag: -14; TAAR1 antag: 53*; OX1R antag-2: 32; nonsel antag count: 42*; TAAR1 ant conf: 41; Ga16 ag counter: 13*; TAAR1 ag counter: 13

How did O=c1n(Cc2ccc(Cl)cc2)c2sc3c(c2c2ncnn12)CCCC3 do in these assays?
CHO parental Ca: -29; OX1R antag-1: 9; TAAR1 ag: 7; GPR7 antag: -6; TAAR1 antag: 66*; OX1R antag-2: -34; nonsel antag count: 20; TAAR1 ant conf: 36; Ga16 ag counter: 9; TAAR1 ag counter: 16
